Here are results for 45 compounds from ChEMBL document CHEMBL1133481, “Resistance-modifying agents. 8. Inhibition of O(6)-alkylguanine-DNA alkyltransferase by O(6)-alkenyl-, O(6)-cycloalkenyl-, and O(6)-(2-oxoalkyl)guanines and potentiation of temozolomide cytotoxicity in vitro by O(6)-(1-cyclopentenylmethyl)guanine” (J Med Chem, 2000).

Changes are numbered by the printed parent chain. Several values for one entry are separate records, joined by “and”; a condition that tells them apart may be missing. Identical values can stand only once.

In test [1] the test system is T1, Methylated-DNA--protein-cysteine methyltransferase (Homo sapiens), P16455 [P140K].
T1 sequence (whole entry): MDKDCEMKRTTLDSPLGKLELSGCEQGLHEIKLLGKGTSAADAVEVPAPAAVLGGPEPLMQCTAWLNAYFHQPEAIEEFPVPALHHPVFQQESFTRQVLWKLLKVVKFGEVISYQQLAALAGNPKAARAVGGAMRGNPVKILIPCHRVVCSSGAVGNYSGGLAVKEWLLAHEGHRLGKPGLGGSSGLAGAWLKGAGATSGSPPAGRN
The experiment in a line: Compound was evaluated for inactivation of P140K mutant AGT. The gist of the method: (§1)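 Recombinant wild-type or mutant (P140K, Y158H, G160R, G156A) AGT, made in E. coli with an N-terminal His6 tag and purified by metal affinity, was preincubated with inhibitor for 30 min at 37 °C in 50 mM Tris-HCl pH 7.5, 0.1 mM EDTA, 5 mM DTT and hemocyanin. Residual activity was measured over a further 30 min with methylated DNA substrate. ED50 was read from a plot of % activity lost against inhibitor amount, with a maximum of […] inhibitor.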

Test [2] deals with T2, Methylated-DNA--protein-cysteine methyltransferase (Homo sapiens), P16455 [Y158H].
T2 sequence (whole entry): T1 sequence (whole entry) with K140P, Y158H
Kind of test: Compound was evaluated for inactivation of Y158H mutant AGT. The gist of the method:
as §1

Test [3] relates to T3, Methylated-DNA--protein-cysteine methyltransferase (Homo sapiens), P16455 [G160R].
T3 sequence (whole entry): T1 sequence (whole entry) with K140P, G160R
The experiment in a line: Compound was evaluated for inactivation of G160R mutant AGT. The gist of the method:
as §1

Test [4] deals with T4, Methylated-DNA--protein-cysteine methyltransferase (Homo sapiens) (UniProt P16455).
T4 sequence (whole entry): T1 sequence (whole entry) with K140P
The experiment in a line: Compound was evaluated for inactivation of Wild type AGT. Put shortly: as §1

In test [5] the target is T4, Methylated-DNA--protein-cysteine methyltransferase (Homo sapiens). Kind of test: Compound was evaluated for inactivation of 156A mutant AGT. The gist of the method: as §1
Test [6] shares this target. Kind of test: Percent AGT inactivation in HT-29 cell extract at 1 mM. The format is cell-based.
The target of test [7] is T5, Methylated-DNA--protein-cysteine methyltransferase (Homo sapiens, UniProt P16455).
T5 sequence (P16455 whole entry): T1 sequence (whole entry) with K140P
The experiment in a line: Inhibition of AGT activity to 50% of control rate in HT-29 cell extract. It is filed as cell-free.

Test [8] has as its system T3, Methylated-DNA--protein-cysteine methyltransferase (Homo sapiens), P16455 [G160R].
The test system of test [9] is T1, Methylated-DNA--protein-cysteine methyltransferase (Homo sapiens), P16455 [P140K].
Test [10] has as its target T5, Methylated-DNA--protein-cysteine methyltransferase. The experiment in a line: concentration required to reduce AGT activity to 50% of control rate in intact HT-29 human colorectal carcinoma cells. The format is cell-based. The gist of the method: (§2)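 HT29 cells were grown 3 days in EMEM with 10% FCS, then exposed for 4 h to inactivator in serum-free EMEM (DMSO final 1% or 0.1%). Cells were trypsinized, washed and counted by trypan blue; pellets of 10⁷ cells were homogenized in Tris-HCl pH 8.3 buffer with EDTA, DTT and 200 mM NaCl. AGT activity was assayed in the extracts, and the concentration depleting whole-cell AGT activity by 50% was calculated.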

Test [11] has the same target. The experiment in a line: concentration required to reduce AGT activity to 50% of control rate in HT-29 cell extract. It is filed as cell-based. The gist of the method: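 HT29 cell extract AGT assay; IC50 is the inhibitor concentration reducing AGT activity to 50% of the control rate.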
The target of test [12] is T4, Methylated-DNA--protein-cysteine methyltransferase (Homo sapiens). The experiment in a line: Percent of AGT inactivation in HT-29 cell extract at 1 mM concentration.
Test [13] has as its target T5, Methylated-DNA--protein-cysteine methyltransferase. The experiment in a line: (§3) concentration required to reduce AGT activity to 50% of control rate in intact HT-29 human colorectal carcinoma cells. It is filed as cell-based. The gist of the method:
as §2

Test [14] has the same target. Described as §3. The format is cell-based. The gist of the method: as §2
The source holds these as a separate data set.

Test [15] relates to HT-29. The experiment in a line: Cytotoxicity of compound in HT-29 cell line. The format is functional, cell-based. As to conditions: Homo sapiens. Put shortly: (§4)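 Colony-forming assay: exponentially growing cells were preincubated 1 h with 10 µM AGT inactivator (0.1% DMSO), then given temozolomide 0–1000 µM final (1% DMSO) for 4 h at 37 °C. Cells were then plated: HT29 on plastic, Colo205 in 0.15% agarose, with inactivator kept at 10 µM. After about 2 weeks, colonies were stained (crystal violet for HT29, MTT for Colo205) and counted. Temozolomide IC50 is mean ± SD of 3 independent experiments.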

The subject of test [16] is COLO 205. The experiment in a line: Cytotoxicity of compound in COLO 205 cell line. The format is functional, cell-based. As to conditions: Homo sapiens. Put shortly: as §4
Test [17] relates to HT-29. The experiment in a line: Level of AGT activity in HT-29 cell line. As to conditions: Homo sapiens. It is filed as functional, cell-based.
The subject of test [18] is COLO 205. Kind of test: Level of AGT activity in COLO 205 cell line. It is filed as functional, cell-based. As to conditions: Homo sapiens.

For `Nc1nc(OCC2=CCCC2)c2nc[nH]c2n1`, the ED50 was more than 1500 µM in test [1]; 1500 µM in test [2]; 13 µM in test [3]; 0.3 µM in test [4]; 113 µM in test [5].

For the compound `CC/C=C/CCOc1nc(N)nc2[nH]cnc12`, the Inactivation in test [6] stood at 88%. As for `CCCCOc1nc(N)nc2[nH]cnc12`, in test [7], the IC50 was determined as 493 µM. Turning to `Nc1nc(OCC2=CCC2)c2[nH]cnc2n1`, the IC50 in test [7] stood at 0.55 µM. In turn, `COC(COc1[nH]c(N)nc2ncnc1-2)(OC)c1ccccc1` yielded an Inactivation in [6] of 0%. In the case of `Nc1nc(OCc2ccccc2)c2nc[nH]c2n1`, the ED50 in [8] is 4.7 µM; in test [2], 620 µM; in test [9], more than 1500 µM; in [5] it was 60 µM. Turning to `CCOC(C)(COc1nc(N)nc2[nH]cnc12)OCC`, in [6], the Inactivation amounted to 0%. This compound also returned an IC50 in [7] of more than 1000 µM.

`Nc1nc(OCC2=CCCC2)c2[nH]cnc2n1`: the half-maximal inhibitory concentration (IC50) in test [7] was found to be 0.39 µM; in test [10], 0.2 µM. Take `CC(C)C1(COc2nc(N)nc3[nH]cnc23)OCCO1`: in test [6], the Inactivation was 54%. The compound `CCCCCCCOc1nc(N)nc2[nH]cnc12` yielded an Inactivation in test [6] of 10%. In test [7], this compound had a half-maximal inhibitory concentration (IC50) of more than 100 µM. In turn, `CCCCCOc1nc(N)nc2[nH]cnc12` gave a half-maximal inhibitory concentration (IC50) in [7] of 1010 µM.

As to `C=CCCCCOc1nc(N)nc2[nH]cnc12`, the Inactivation in test [6] amounted to 65%. Compound `Nc1nc(OCC2CCCCC2)c2nc[nH]c2n1` registered an Inactivation in [6] of 0%. The same compound showed an IC50 in test [11] of more than 1000 µM. As to `Nc1nc(OCC2CC=CCC2)c2[nH]cnc2n1` (stereo not drawn), in test [12], the Inactivation was determined as 32%. Also, in test [11], the 50% inhibitory concentration (IC50) is more than 1000 µM. As for `CCC(=O)COc1nc(N)nc2nc[nH]c12`, the IC50 is 151 µM in test [7]; 94.5 µM and 93.2 µM in test [13]. The compound `CCCOc1nc(N)nc2[nH]cnc12` gave an Inactivation in [12] of 24%. For `CC(=O)COc1nc(N)nc2[nH]cnc12`, the IC50 is 192 µM in [7]; 95 µM and 119 µM in [13].

Consider `C=C(COc1nc(N)nc2[nH]cnc12)C(C)C`, for which the Inactivation in [12] is 22%. The half-maximal inhibitory concentration (IC50) in test [11] was more than 1000 µM. With `C=C(CC)COc1nc(N)nc2[nH]cnc12`, in test [7], the half-inhibitory concentration (IC50) is 16 µM. In [7], `Nc1nc(OCC2=CCCCC2)c2[nH]cnc2n1` had a 50% inhibitory concentration (IC50) of 1.6 µM. `CC(C)CCOc1nc(N)nc2nc[nH]c12` yielded an IC50 in [11] of more than 1000 µM.

`COC(COc1nc(N)nc2nc[nH]c12)(OC)c1ccccc1` registered an IC50 in test [7] of more than 1000 µM. Regarding `CC/C=C\CCOc1[nH]c(N)nc2ncnc1-2`, the Inactivation in test [12] was determined as 32%. Further, in [11], the concentration for half-maximal inhibition (IC50) was more than 1000 µM.

In test [12], `CC(C)CCOc1nc(N)nc2[nH]cnc12` gave an Inactivation of 24%.

On to `C=C(C)[C@H]1CC=C(COc2nc(N)nc3[nH]cnc23)CC1`, for which the IC50 in test [7] is 2.6 µM.

Take `C=CCOc1nc(N)nc2nc[nH]c12`: the IC50 in [7] was 8.5 µM; in [13] it was 2.7 µM; in [14], 5.1 µM. Consider `Cn1nnc2c(C(N)=O)ncn2c1=O.Nc1nc(OCc2ccccc2)c2[nH]cnc2n1`, for which the IC50 in the test with HT-29 [15] came to 86 µM; with COLO 205 [16], 14 µM. Consider `CCCCCCOc1[nH]c(N)nc2ncnc1-2`, for which it took 554 µM to reach half-maximal inhibition in test [7] (IC50). Regarding `C#CCOc1nc(N)nc2nc[nH]c12`, the IC50 was 20 µM in [7]; 11.5 µM and 11.9 µM in test [13].

`Cn1nnc2c(C(N)=O)ncn2c1=O` [TEMOZOLOMIDE]: the Level was 908 fM/mg in the test on HT-29 [17] and 1160 fM/mg with COLO 205 [18]. The half-inhibitory concentration (IC50) in the test with HT-29 [15] was 951 µM; with COLO 205 [16], 343 µM. In [6], `Nc1nc(OCC(=O)c2ccccc2)c2[nH]cnc2n1` yielded an Inactivation of 0%. In test [11], this compound returned an IC50 of more than 1000 µM. As for `C=C(C)COc1nc(N)nc2nc[nH]c12`, the IC50 was 25 µM in test [7]; 13.5 µM and 9.9 µM in test [13]. For `Nc1nc(OCCc2ccccc2)c2nc[nH]c2n1`, the IC50 in test [7] is 548 µM. `Nc1nc(OCC2CCCC2)c2nc[nH]c2n1` came in with an Inactivation in test [12] of 0%. The IC50 in test [11] is more than 1000 µM. The corresponding values for `CC(C)C(=O)COc1nc(N)nc2nc[nH]c12` are 31% and more than 1000 µM.

As for `CC1(C)OCC(COc2nc(N)nc3[nH]cnc23)O1` (stereo not drawn), in [6], the Inactivation stood at 0%. In [7], this compound had a 50% inhibitory concentration (IC50) of more than 1000 µM. Take `Nc1nc(OCC2CCC2)c2[nH]cnc2n1`: the Inactivation in test [12] was determined as 34%. Moreover, in test [11], the IC50 is more than 1000 µM.

Compound `CCCOc1nc(N)nc2nc[nH]c12` showed an IC50 in test [11] of more than 1000 µM.

For the compound `COc1nc(N)nc2nc[nH]c12` [METHYLGUANINE], the IC50 in [7] was 428 µM; in test [10], 248 µM. In [6], `CCOc1nc(N)nc2[nH]cnc12` gave an Inactivation of 0%.

In turn, `Nc1nc(Oc2cccs2)c2[nH]cnc2n1` registered a concentration for half-maximal inhibition (IC50) in test [7] of 0.003 µM. The same measure, in the same setting: under `CCOc1nc(N)nc2nc[nH]c12` stands more than 1000 µM. As to `Cn1nnc2c(C(N)=O)ncn2c1=O.Nc1nc(OCC2=CCCC2)c2[nH]cnc2n1`, the IC50 in the test on HT-29 [15] was 299 µM; in the test with COLO 205 [16], 36 µM. As for `C=C(COc1nc(N)nc2nc[nH]c12)c1ccccc1`, the half-inhibitory concentration (IC50) in test [7] was 77 µM; in test [13], 37.5 µM and 39.6 µM. Turning to `CCC(COc1nc(N)nc2[nH]cnc12)(OC)OC`, in [6], the Inactivation was found to be 0%. In [7], the half-maximal inhibitory concentration (IC50) is more than 1000 µM.
